Screens: PubChem BioAssay, The Scripps Research Institute Molecular Screening Center
Shown are actives, neighbours in structure and some others; about 2.4% of the full set was active somewhere.
NPY-Y2 PAM-ag: potentiates or activates human NPY-Y2 receptor. P49146. cells expressing NPY-Y2, potentiator/agonist read-out. activation, % at 3.6 µM. 220,000 compounds, 0.45% hits. AID 1359; in the data active means activation above about 27%;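 further: cells stimulated with NPY near EC25 plus isoproterenol at EC100; 0% = vehicle plus submaximal agonist and 100% = vehicle plus saturating agonist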
NPY Y1 blocker: blocks the human neuropeptide Y Y1 receptor; inhibition, % at 3.6 µM; HEK293-CNG Y1 cells, membrane potential fluorescence; NPY at EC95, then isoproterenol; 200,000 compounds, 1% hits; AID 1040;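 active means inhibition above the campaign mean inhibition of all tested compounds plus 3 SD, cut at about 20% in these data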;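 further: 0% = DMSO wells given NPY plus isoproterenol and 100% = isoproterenol alone without NPY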
Target sequence (P25929 whole entry, looked up): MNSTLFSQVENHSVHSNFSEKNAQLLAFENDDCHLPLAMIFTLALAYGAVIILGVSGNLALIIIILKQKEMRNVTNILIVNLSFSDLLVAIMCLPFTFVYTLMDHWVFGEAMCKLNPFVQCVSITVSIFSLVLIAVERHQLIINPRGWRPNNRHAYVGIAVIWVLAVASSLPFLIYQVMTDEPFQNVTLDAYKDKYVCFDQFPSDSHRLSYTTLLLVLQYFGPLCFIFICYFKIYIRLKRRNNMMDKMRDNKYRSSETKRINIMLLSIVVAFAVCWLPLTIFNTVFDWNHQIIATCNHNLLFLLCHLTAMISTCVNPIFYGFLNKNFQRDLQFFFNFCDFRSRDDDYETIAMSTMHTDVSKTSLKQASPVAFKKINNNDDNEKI
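Material: HEK293 cells co-expressing NPY Y1 receptor and cyclic-nucleotide gated channel. Timing: compound incubation 1 h at room temperature, readout 45 min post-stimulation. Signal: fluorescence, membrane potential probe.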
NPY-Y2 antag: blocks the human neuropeptide Y Y2 receptor; P49146; NPY-Y2 expressing cells, antagonist mode; inhibition, % at 2.7 µM; 140,000 compounds, 0.99% hits; AID 793; in the data active means inhibition above about 17%;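 further: 0% = vehicle with agonist challenge and 100% = reference antagonist with challenge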
NPY-Y1 PAM-ag: human NPY-Y1 potentiation or agonism, primary screen; NPY-Y1 expressing cells, potentiator/agonist activation; activation, % at 3.6 µM; 220,000 compounds, 0.37% hits; in the data active means activation above about 33%, passing the limit was not always enough;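 further: cells stimulated with NPY at EC10 then isoproterenol at EC100; 0% = low agonist plus stimulus and 100% = saturating agonist plus stimulus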
S1P4 ag: agonists of human S1P4 receptor | S1P4-expressing cell line, agonist reporter assay | activation, % at 4.98 µM | 220,000 compounds, 0.35% hits; in the data active means activation above about 11%;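 further: 0% = DMSO vehicle and 100% = reference agonist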
S1P4 antag: antagonists of human S1P4 receptor | S1P4-expressing cells, antagonist mode, reporter read-out | inhibition, % at 4.98 µM | 220,000 compounds, 0.26% hits; in the data active means inhibition above about 29%;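 further: 0% = wells stimulated with agonist and 100% = vehicle wells without agonist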
S1P4 antag conf: confirmation of human S1P4 receptor antagonists; 520 compounds, 71% hits; inhibition, % at 4.98 µM; shares compounds with S1P4 antag; S1P4-expressing cell line, antagonist mode, reporter read-out; in the data active means inhibition above about 30%
S1P1 antagonist: blocks human S1P1, counter-screen for S1P4 antagonists; shares compounds with S1P4 antag; cell-based S1P1 antagonist counterscreen, inhibition; inhibition, % at 4.98 µM; 520 compounds, 37% hits; in the data active means inhibition above about 40%;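 further: receptor stimulated with S1P near its EC80; 0% = agonist stimulated wells and 100% = vehicle only wells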
Starred values were filed as active, the others as inactive; nt = no result given.

SMILES	NPY-Y2 PAM-ag	NPY Y1 blocker	NPY-Y2 antag	NPY-Y1 PAM-ag	S1P4 ag	S1P4 antag	S1P4 antag conf	S1P1 antagonist
Cc1nc(N2CCC(C)CC2)c2c(C)c(C(=O)Nc3ccccc3C(F)(F)F)sc2n1	-22	5	nt	-21	0	13	nt	nt
CN(C(=O)COC(=O)c1nc(Cl)c(Cl)c(Cl)c1Cl)C1CCS(=O)(=O)C1 (configuration not stated)	-1	-4	nt	22	1	40*	74*	9
COc1ccc(NC(=O)CSc2nnc(C3CCCCC3)n2N)cc1	-28	nt	nt	11	0	5	nt	nt
CCCCCC1CC(=O)C=C(C)C1C(=O)OC (configuration not stated)	3	nt	nt	19	0	-4	nt	nt
CCC1(C)Cc2ccccc2-c2nc(NCCCO)[nH]c(=O)c21 (configuration not stated)	-4	nt	nt	19	-1	-10	nt	nt
O=C(Nc1ccc(SC(F)(F)F)cc1)c1ccccn1	10	-4	nt	-4	1	1	nt	nt
CCCn1c(=O)c2ccccc2n2c(SCc3cc(=O)oc4ccc5ccccc5c34)nnc12	0	9	2	-15	1	-14	nt	nt
CC1=C(C(N)=O)S(=O)(=O)c2ccccc21	-17	nt	nt	14	-1	-8	nt	nt
O=C(NCc1cccnc1)C(=O)N/N=C/c1ccc([N+](=O)[O-])cc1	11	0	nt	-3	1	30*	10	4
COc1nc(NCCN2CCOCC2)nc(Nc2ccccc2)n1	5	1	1	11	-2	-17	nt	nt
COc1ccccc1S(=O)(=O)CC(O)COc1ccc(C#N)cc1 (configuration not stated)	-12	1	nt	8	2	6	nt	nt
Cc1ccc(-c2nc(CS(=O)CC(=O)NC3CCC(C)CC3)c(C)o2)cc1 (configuration not stated)	-13	10	6	-13	1	78*	12	34
O=C(Cn1ncc(Cl)c(Cl)c1=O)N1CCc2ccccc21	2	0	nt	-19	-5	79*	118*	94*
O=C(COC(=O)CCc1nc2ccccc2s1)NCc1ccco1	-18	0	nt	4	0	7	nt	nt
Cc1[nH]n2c(=O)cc(C(C)(C)C)nc2c1-c1ccccc1	-14	5	7	5	1	34*	1	12
O=C(Nc1nnc(SCc2ccc(F)cc2)s1)c1ccccn1	-5	-1	nt	-3	0	31*	101*	73*
C=C(C)CNC(=S)NNC(=O)CCn1c2ccc(Cl)cc2c2cc(Cl)ccc21	17	-12	-4	17	0	-3	nt	nt
O=C(Nc1ccccc1C(F)(F)F)c1ncn[nH]1	-10	nt	nt	-14	-1	-4	nt	nt
Cc1nn(Cc2ccccc2Cl)c(C)c1C(=O)NCc1ccco1	3	1	0	-3	0	2	nt	nt
